What was measured:
[1] = system: Mycobacterium tuberculosis; experiment: Antitubercular activity against Mycobacterium tuberculosis H37Rv after 5 days at 200 uM relative to control; type: functional; details: 120 h
Outline: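 M. tuberculosis grown in liquid culture with compound at a fixed 200 μM for 5 days. Growth inhibition expressed as percent of control.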

[2] = molecular target: T1, Tyrosine-protein phosphatase non-receptor type 2 (Homo sapiens, UniProt P17706); experiment: Inhibition of human PTPN2 expressed in Escherichia coli Rosetta 2 (DE3) using pNPP as substrate after 45 mins by spectrophotometric method
T1 sequence (P17706 whole entry): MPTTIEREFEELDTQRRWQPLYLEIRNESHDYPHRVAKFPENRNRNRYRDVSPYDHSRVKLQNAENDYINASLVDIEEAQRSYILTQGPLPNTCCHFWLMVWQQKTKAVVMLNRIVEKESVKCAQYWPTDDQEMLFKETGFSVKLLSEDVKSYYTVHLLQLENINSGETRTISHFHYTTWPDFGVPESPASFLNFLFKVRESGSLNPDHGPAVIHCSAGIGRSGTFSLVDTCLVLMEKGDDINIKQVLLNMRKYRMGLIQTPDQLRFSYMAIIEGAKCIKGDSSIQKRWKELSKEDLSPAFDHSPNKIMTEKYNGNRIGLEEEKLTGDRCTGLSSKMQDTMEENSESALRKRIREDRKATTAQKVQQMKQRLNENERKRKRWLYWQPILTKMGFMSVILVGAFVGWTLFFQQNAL

[3] = molecular target: T2, Tyrosine-protein phosphatase non-receptor type 5 (Homo sapiens, UniProt P54829); experiment: Inhibition of human PTPN5 expressed in Escherichia coli Rosetta 2 (DE3) using pNPP as substrate after 45 mins by spectrophotometric method
T2 sequence (P54829 whole entry): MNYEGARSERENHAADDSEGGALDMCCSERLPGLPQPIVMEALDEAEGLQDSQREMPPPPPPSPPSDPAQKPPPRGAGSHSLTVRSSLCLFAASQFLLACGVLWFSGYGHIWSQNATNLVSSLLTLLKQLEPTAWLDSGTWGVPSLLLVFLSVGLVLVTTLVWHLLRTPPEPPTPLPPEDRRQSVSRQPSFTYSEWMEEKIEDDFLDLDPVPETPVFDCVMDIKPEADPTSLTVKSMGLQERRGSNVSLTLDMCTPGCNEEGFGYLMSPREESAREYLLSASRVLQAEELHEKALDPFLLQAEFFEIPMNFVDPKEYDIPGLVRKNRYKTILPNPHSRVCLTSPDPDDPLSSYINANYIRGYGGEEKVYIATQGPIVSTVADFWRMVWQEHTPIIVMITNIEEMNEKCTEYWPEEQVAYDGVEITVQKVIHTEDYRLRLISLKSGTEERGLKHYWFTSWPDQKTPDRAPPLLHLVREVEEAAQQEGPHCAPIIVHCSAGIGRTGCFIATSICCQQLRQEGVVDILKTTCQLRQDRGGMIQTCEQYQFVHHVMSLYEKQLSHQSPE

[4] = molecular target: T3, Tyrosine-protein phosphatase non-receptor type 1 (Homo sapiens, UniProt P18031); experiment: Inhibition of human PTPN1 expressed in Escherichia coli Rosetta 2 (DE3) using pNPP as substrate after 45 mins by spectrophotometric method
T3 sequence (P18031 whole entry): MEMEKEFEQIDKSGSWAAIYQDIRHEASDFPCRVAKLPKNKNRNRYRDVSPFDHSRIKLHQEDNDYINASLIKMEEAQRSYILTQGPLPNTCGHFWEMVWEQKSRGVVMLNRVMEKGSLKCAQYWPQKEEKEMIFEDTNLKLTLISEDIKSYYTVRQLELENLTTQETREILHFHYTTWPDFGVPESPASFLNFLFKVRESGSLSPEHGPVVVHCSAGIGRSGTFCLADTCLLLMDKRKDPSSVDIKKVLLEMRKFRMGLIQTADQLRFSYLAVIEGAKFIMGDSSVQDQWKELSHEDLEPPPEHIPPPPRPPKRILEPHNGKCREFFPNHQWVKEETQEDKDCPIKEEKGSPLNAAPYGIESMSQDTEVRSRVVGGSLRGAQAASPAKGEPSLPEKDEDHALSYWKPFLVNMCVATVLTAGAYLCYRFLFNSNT

[5] = molecular target: T4, Phosphotyrosine protein phosphatase (Mycobacterium tuberculosis, UniProt A0A045ISB3); experiment: Inhibition of Mycobacterium tuberculosis His-tagged PtpB expressed in Escherichia coli Rosetta 2 (DE3) using pNPP as substrate after 30 mins by spectrophotometric method
T4 sequence (A0A045ISB3 whole entry): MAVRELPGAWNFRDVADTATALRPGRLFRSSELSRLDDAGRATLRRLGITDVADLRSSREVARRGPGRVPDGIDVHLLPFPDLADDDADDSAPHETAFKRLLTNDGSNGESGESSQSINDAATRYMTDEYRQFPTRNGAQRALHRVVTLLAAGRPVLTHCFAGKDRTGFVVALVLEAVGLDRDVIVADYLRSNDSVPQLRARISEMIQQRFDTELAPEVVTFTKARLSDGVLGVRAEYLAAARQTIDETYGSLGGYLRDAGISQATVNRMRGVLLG

SMILES	inhibition at 200 µM [1] [%]	IC50 [2] [µM]	IC50 [3] [µM]	IC50 [4] [µM]	IC50 [5] [µM]
O=S(=O)(Nc1ccc(-c2nc3cc(NS(=O)(=O)c4cccc5nsnc45)ccc3o2)cc1)c1cccc2nsnc12	0	17	17	10	7
Cc1cccc(S(=O)(=O)Nc2ccc(-c3nc4cc(NS(=O)(=O)c5cccc(C)c5)ccc4o3)cc2)c1	0	17	16	13	5.8
Cc1ccccc1S(=O)(=O)Nc1ccc(-c2nc3cc(NS(=O)(=O)c4ccccc4C)ccc3o2)cc1	0	18	14	12	4.9
O=[N+]([O-])c1ccc(S(=O)(=O)Nc2ccc(-c3nc4cc(NS(=O)(=O)c5ccc([N+](=O)[O-])cc5)ccc4o3)cc2)cc1	0	28	18	27	6.2
COc1ccc(S(=O)(=O)Nc2ccc3oc(-c4ccc(NS(=O)(=O)c5ccc(Cl)s5)cc4)nc3c2)cc1	41	24	16	12	9.6
O=S(=O)(Nc1ccc2oc(-c3ccc(NS(=O)(=O)c4cccc5ccccc45)cc3)nc2c1)c1ccc(Cl)s1	0	15	9.1	5.4	2.7
Cc1ccc(S(=O)(=O)Nc2ccc(-c3nc4ccc(NS(=O)(=O)c5ccc(C)cc5)cc4[nH]3)cc2)cc1	14	22	13	15	23
O=S(=O)(Nc1ccc(-c2nc3cc(NS(=O)(=O)c4ccc5nsnc5c4)ccc3o2)cc1)c1ccc2nsnc2c1	0	11	11	8	6.4
O=S(=O)(Cc1ccccc1)Nc1ccc(-c2nc3cc(NS(=O)(=O)Cc4ccccc4)ccc3o2)cc1	0	31	25	23	27
C=Cc1ccc(S(=O)(=O)Nc2ccc(-c3nc4cc(NS(=O)(=O)c5ccc(Cl)s5)ccc4o3)cc2)cc1	14	14	13	10	5
O=S(=O)(Nc1ccc(-c2nc3cc(NS(=O)(=O)c4cccc5nonc45)ccc3o2)cc1)c1ccc(Cl)s1	14	25	19	16	8.6
O=C(O)c1ccc(S(=O)(=O)Nc2ccc(-c3nc4cc(NS(=O)(=O)c5ccc(C(=O)O)cc5)ccc4o3)cc2)cc1	10	> 100	> 100	> 100	12
COc1ccccc1S(=O)(=O)Nc1ccc(-c2nc3cc(NS(=O)(=O)c4ccccc4OC)ccc3o2)cc1	12	21	19	12	8.7
O=S(=O)(Nc1ccc(-c2nc3cc(NS(=O)(=O)c4ccccc4C(F)(F)F)ccc3o2)cc1)c1ccccc1C(F)(F)F	35	22	15	14	8.1
CCc1ccc(S(=O)(=O)Nc2ccc3oc(-c4ccc(NS(=O)(=O)c5ccc(Cl)s5)cc4)nc3c2)cc1	0	15	15	11	7.1
O=C(O)c1ccccc1S(=O)(=O)Nc1ccc(-c2nc3cc(NS(=O)(=O)c4ccccc4C(=O)O)ccc3o2)cc1	22	> 100	> 100	> 100	4.2
O=c1ccc2cc(S(=O)(=O)Nc3ccc4oc(-c5ccc(NS(=O)(=O)c6ccc(Cl)s6)cc5)nc4c3)ccc2o1	18	9.3	11	13	4.1
O=[N+]([O-])c1cc(S(=O)(=O)Nc2ccc(-c3nc4cc(NS(=O)(=O)c5ccc(Cl)s5)ccc4o3)cc2)ccc1Cl	29	18	15	8	4
COC(=O)c1ccccc1S(=O)(=O)Nc1ccc(-c2nc3cc(NS(=O)(=O)c4ccccc4C(=O)OC)ccc3o2)cc1	0	14	21	10	11
O=S(=O)(Nc1ccc(-c2nc3cc(NS(=O)(=O)c4ccc5ncsc5c4)ccc3o2)cc1)c1ccc2ncsc2c1	0	12	20	7	20
O=c1ccc2cc(S(=O)(=O)Nc3ccc(-c4nc5cc(NS(=O)(=O)c6ccc(Cl)s6)ccc5o4)cc3)ccc2o1	0	17	15	8.4	5.5
O=S(=O)(Nc1ccc2oc(-c3ccc(NS(=O)(=O)c4ccc(Cl)s4)cc3)nc2c1)c1ccc(Cl)c(Cl)c1	0	13	11	7.6	3.3
O=c1ccc2cc(S(=O)(=O)Nc3ccc(-c4nc5cc(NS(=O)(=O)c6ccc7oc(=O)ccc7c6)ccc5o4)cc3)ccc2o1	23	9.1	17	6.3	8.7
O=S(=O)(Nc1ccc(-c2nc3cc(NS(=O)(=O)c4cccc(Cl)c4)ccc3o2)cc1)c1cccc(Cl)c1	0	17	13	16	2.3
COC(=O)c1ccc(S(=O)(=O)Nc2ccc(-c3nc4cc(NS(=O)(=O)c5ccc(C(=O)OC)cc5)ccc4o3)cc2)cc1	0	17	22	11	11
O=S(=O)(Nc1ccc(-c2nc3cc(NS(=O)(=O)c4cccc5ccccc45)ccc3o2)cc1)c1ccc(Cl)s1	12	7.3	5.1	6.5	2.2
O=S(=O)(Nc1ccc(-c2nc3cc(NS(=O)(=O)c4ccc(C(F)(F)F)cc4)ccc3o2)cc1)c1ccc(C(F)(F)F)cc1	0	13	7.9	6.4	2.8
O=S(=O)(Nc1ccc(-c2nc3cc(NS(=O)(=O)c4ccc5ccccc5c4)ccc3o2)cc1)c1ccc2ccccc2c1	0	24	6.2	4.3	4.4
O=S(=O)(Nc1ccc(-c2nc3cc(NS(=O)(=O)c4ccc(Br)cc4)ccc3o2)cc1)c1ccc(Br)cc1	0	18	11	11	3.6

Source: ChEMBL document CHEMBL4387722
